Activity calls are given as the source filed them. The rule behind the calls is not given here.
Experiments:
[1] = tested on: Mast cell; test: Inhibition of compound-48/80 induced degranulation in Wistar rat peritoneal mast cells assessed as histamine release at 20 uM by spectrophotometry
[2] = tested on: Mast cell; test: Inhibition of compound-48/80 induced degranulation in Wistar rat peritoneal mast cells assessed as histamine release at 20 uM by spectrophotometry; assay type: functional
Procedure, shortened: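 Peritoneal cells recovered by lavage with 15 ml HEPES buffer at 37 °C from a female Wistar rat (250-300 g). Cells washed by centrifugation, >90% viable, about 1.4% mast cells. Stopped with iced buffer; released histamine measured by o-phthalaldehyde spectrophotometry. Mean of at least five experiments, SE given.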

[3] = tested on: Mus musculus; test: Antiinflammatory activity in Laca mouse assessed as inhibition of arachidonic acid-induced ear oedema at 300 ug/ear; assay type: functional
Procedure, shortened: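 Male Laca mice (25-30 g), groups of five, sedated with sodium pentobarbitone 60 mg kg-1 i.p. Compound or indomethacin at 300 µg ear-1 and arachidonic acid at 1 mg ear-1, all in acetone. 5 mm punch biopsies taken from both ears and weighed; left-ear weight subtracted from right. Inhibition calculated against the AA-only group. Student's t-test; at least 5 animals.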

[4] = tested on: Mast cell; test: Inhibition of compound-48/80 induced degranulation in Wistar rat peritoneal mast cells assessed as histamine release by spectrophotometry; assay type: functional, cell-based
Procedure, shortened: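 Female Wistar rat (250-300 g) peritoneal lavage cells in HEPES buffer, unpurified, preincubated with compound across a dose range. Stopped with iced buffer; histamine release measured spectrophotometrically as o-phthalaldehyde complex. IC50 derived from dose-response curve fitting.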

[5] = tested on: Mast cell; test: Inhibition of concanavalin A-induced degranulation in Wistar rat peritoneal mast cells assessed as histamine release by spectrophotometry
[6] = tested on: Mast cell; test: Inhibition of compound-48/80 induced degranulation in Wistar rat peritoneal mast cells assessed as histamine release by spectrophotometry
[7] = tested on: Mast cell; test: Inhibition of A23187-induced degranulation in Wistar rat peritoneal mast cells assessed as histamine release by spectrophotometry

O=C1CCC(N(Cc2ccc([N+](=O)[O-])cc2)C2CCCC2)c2ccccc21 (centres undefined)
inhibition at 20 µM [1]: 65%

C=CCN(C1CCCC1)C1CCC(=O)c2ccccc21 (centres undefined)
Activity [2]: inactive

CN(C1CCCC1)C1CCC(=O)c2ccccc21 (centres undefined)
inhibition at 20 µM [1]: 43%

O=C(O)c1cc(=O)c2c(OCC(O)COc3cccc4oc(C(=O)O)cc(=O)c34)cccc2o1 [CROMOLYN SODIUM]
inhibition at 20 µM [1]: 10%

CC(=O)N(C1CCCC1)C1CCC(=O)c2ccccc21 (centres undefined)
inhibition (INH) [3]: 2%

O=C1CCC(N(Cc2ccc3ccccc3c2)C2CCCC2)c2ccccc21 (centres undefined)
inhibition at 20 µM [1]: 77%

CC(=O)c1ccccc1CN(C)Cc1ccccc1
Activity [4]: inactive | Activity [2]: inactive

O=C1CCC(N(C(=O)Cc2ccccc2)C2CCCC2)c2ccccc21 (centres undefined)
inhibition (INH) [3]: 53%

N#Cc1ccc(CN(C2CCCC2)C2CCC(=O)c3ccccc32)cc1 (centres undefined)
inhibition at 20 µM [1]: 67%

CCC(=O)NC1CCC(=O)c2ccccc21 (centres undefined)
inhibition (INH) [3]: 11%

COc1ccc2c(c1)c(CC(=O)O)c(C)n2C(=O)c1ccc(Cl)cc1 [INDOMETHACIN]
inhibition (INH) [3]: 74%

CN(Cc1ccccc1)C1CCC(=O)c2ccccc21 (centres undefined)
Activity [4]: inactive | Activity [2]: inactive

O=C1CCC(N(Cc2ccccc2)C2CCCC2)c2ccccc21 (centres undefined)
inhibition at 20 µM [1]: 99% | IC50 [5]: 7.2 µM | IC50 [6]: 2.4 µM | IC50 [7]: 0.28 µM

COc1cc(CN(C2CCCC2)C2CCC(=O)c3ccccc32)cc(OC)c1OC (centres undefined)
Activity [2]: inactive
